Legend:
[1] = system: human dermal fibroblasts (HDFs); assay: Cell adhesion assay on peptide-BSA-coated plates, HDFs; assay type: cell-based; details: peptides conjugated at 0.125 μM and 1 μM; 5 × 10^3 cells/well; 1 h
Method in brief: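 HDFs grown in DMEM with 10% FBS and penicillin/streptomycin, detached with 0.05% trypsin–EDTA, and suspended in 0.1% BSA/DMEM. Plates coated with Mal-BSA (10 μg/mL in water; 30 min, 37 °C), then Cys-PPP-spacer amide peptides in 100 mM HEPES pH 7 for 2 h. After 1 h adhesion, cells fixed and stained with crystal violet. Counts averaged over nine 0.77 mm2 fields; mean ± SE, three independent experiments.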

integrin αvβ5 = details: cited from earlier work
integrin αvβ3 = details: cited from earlier work

Substance	Effect of the X3 amino acid on cell adhesion activity, HDFs [1]	Affinity for integrin αvβ5 relative to linear RGD peptides (integrin αvβ5)	Affinity for integrin αvβ3 relative to linear RGD peptides (integrin αvβ3)
CPPP-RGDNYI	negligible		
CPPP-RGDNYP	negligible		
c(RGDf(NMe)V) [cilengitide]		much higher affinity	much higher affinity
